Experimental data of several laboratories.
Compare with care: the assays were run in different laboratories.
Penicillin-binding protein 2X: Penicillin-binding protein 2X (Streptococcus pneumoniae R6, UniProt P59676)
PTGS2: Prostaglandin G/H synthase 2 (PTGS2, Homo sapiens, UniProt P35354)

`CN1CC[C@@]2(C)c3cc(OC(=O)Nc4ccccc4)ccc3N(C)[C@@H]12` gave an IC50 of < 10 µM (Retinal dehydrogenase 2 (ALDH1A2, Homo sapiens, UniProt O94788); enzyme activity, inhibitor, fluorescence; 15 min, pH 7.5).
For `CC(C)(C)CNCc1nc2ccccc2n1CCOc1ccccc1`, the Kd was 115 µM (Penicillin-binding protein 2X; binding, MST).
For `CCCCC/C=C\C/C=C\C/C=C\C/C=C\CCCC(=O)OC(CO)CO`, the Ki was 1 µM (Fatty acid-binding protein 5-ANS (Mus musculus, UniProt Q05816); ligand displacement, fluorescence).
`Cn1c(=O)n(CCCCN2CCC3(CC2)OCc2ccccc23)c2ccccc21` gave a Ki of 0.0141 µM (Sigma non-opioid intracellular receptor 1 (SIGMAR1, Cavia porcellus, UniProt Q60492); ligand displacement, radioligand; cell membranes).
The IC50 of `C=CCOc1ccc(C(=O)/C=C/c2ccc(OC)cc2)c(OS(=O)(=O)c2ccc(F)cc2)c1I` is reported as 28.9 µM (PTGS2; enzyme activity, inhibitor).
`COc1cc2c(cc1OC)CN(CCc1ccc(NC(=O)c3cccc4c(=O)c5cccc(OC)c5[nH]c34)cc1)CC2` gave a Ki of 0.144 µM (Alpha-1D adrenergic receptor (ADRA1D, Homo sapiens, UniProt P25100); cell-free assay).
With `COc1ccc2cc3[n+](cc2c1OC)CCc1cc2c(cc1-3)OCO2` the Kd was ~0.652 µM (Zinc finger protein GLI1 (GLI1, Homo sapiens, UniProt P08151); binding, SPR).
For `C=CCOc1ccc(C(=O)/C=C/c2cccc(F)c2)c(OS(=O)(=O)c2ccc(F)cc2)c1I`, the IC50 was 18.6 µM (PTGS2; enzyme activity, inhibitor).
For `Fc1c(F)c(F)c(OCCn2c(CNCC34CC5CC(CC(C5)C3)C4)nc3ccccc32)c(F)c1F`, the Kd was 70 µM (Penicillin-binding protein 2X; binding, MST).
